Experimental data taken from ChEMBL document CHEMBL2086389, “Synthesis and biological evaluation of crown ether fused quinazoline analogues as potent EGFR inhibitors” (Bioorg Med Chem Lett, 2012).
Calls of active or inactive are those of the source. The rule behind the calls is not given here.

Legend:
[1] = molecular target: T1, Epidermal growth factor receptor (Homo sapiens, UniProt P00533); assay: Inhibition of EGFR using GST-Crk as substrate assessed as phosphorylated Crk level after 20 mins by SDS-PAGE analysis
T1 sequence (P00533 whole entry): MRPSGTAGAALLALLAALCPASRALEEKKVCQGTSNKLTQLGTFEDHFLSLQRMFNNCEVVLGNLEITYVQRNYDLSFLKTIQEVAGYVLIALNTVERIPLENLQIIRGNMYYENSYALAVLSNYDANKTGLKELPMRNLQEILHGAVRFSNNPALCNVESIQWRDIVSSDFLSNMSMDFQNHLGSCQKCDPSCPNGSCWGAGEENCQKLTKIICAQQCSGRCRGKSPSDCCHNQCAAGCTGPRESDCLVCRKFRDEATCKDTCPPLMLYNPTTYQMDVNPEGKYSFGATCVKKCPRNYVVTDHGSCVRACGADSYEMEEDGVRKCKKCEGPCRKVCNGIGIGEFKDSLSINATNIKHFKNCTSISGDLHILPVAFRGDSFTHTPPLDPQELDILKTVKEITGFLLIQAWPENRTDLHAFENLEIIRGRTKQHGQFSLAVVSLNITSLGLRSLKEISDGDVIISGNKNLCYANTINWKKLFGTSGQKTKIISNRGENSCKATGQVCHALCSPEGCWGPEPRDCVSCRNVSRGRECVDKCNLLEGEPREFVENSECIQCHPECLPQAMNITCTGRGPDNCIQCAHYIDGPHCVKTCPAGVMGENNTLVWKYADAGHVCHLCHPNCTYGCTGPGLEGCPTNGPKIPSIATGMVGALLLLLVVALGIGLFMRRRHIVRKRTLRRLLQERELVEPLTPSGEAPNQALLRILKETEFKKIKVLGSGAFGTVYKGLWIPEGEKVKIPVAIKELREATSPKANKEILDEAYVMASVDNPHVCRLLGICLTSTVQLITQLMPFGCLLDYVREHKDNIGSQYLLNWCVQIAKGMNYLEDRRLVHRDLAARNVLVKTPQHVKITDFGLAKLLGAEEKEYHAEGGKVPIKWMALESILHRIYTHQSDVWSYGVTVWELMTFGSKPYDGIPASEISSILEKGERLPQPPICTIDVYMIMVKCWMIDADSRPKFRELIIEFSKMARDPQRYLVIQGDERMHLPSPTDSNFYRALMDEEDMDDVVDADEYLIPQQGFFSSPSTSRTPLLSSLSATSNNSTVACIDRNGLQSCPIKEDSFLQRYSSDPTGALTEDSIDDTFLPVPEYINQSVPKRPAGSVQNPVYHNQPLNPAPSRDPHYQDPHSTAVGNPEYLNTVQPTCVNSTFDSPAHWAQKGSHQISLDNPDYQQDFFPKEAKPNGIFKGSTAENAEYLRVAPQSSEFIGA
Procedure, shortened: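 Kinase mix was incubated with inhibitor at 0, 0.5, 2.5, 12.5 and 62.5 nM on ice for 10 min, then at 30 °C for 20 min. The reaction was quenched with SDS sample buffer at 100 °C for 4 min. Proteins were run on 10% SDS–PAGE and the dried gel was quantified by phosphorimager.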

[2] = molecular target: T1, Epidermal growth factor receptor; assay: Inhibition of EGFR-mediated intracellular tyrosine phosphorylation in EGF-stimulated human A431 cells after 2.5 hrs by SDS-PAGE analysis; type: cell-based, A-431
Procedure, shortened: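 A431 cells were grown 2 days in DMEM with 10% FCS at 37 °C, 5% CO₂, then serum-starved 18 h. Inhibitor was added at 0, 10, 50, 250 and 1000 nM for 2.5 h at 37 °C. Cells were stimulated with 100 ng/ml EGF for 5 min and lysed in SDS buffer with 1 mM vanadate. Lysates were run on 10% SDS–PAGE, immunoblotted with anti-phosphotyrosine (pY99, 4G10), detected by ECL, and quantified by densitometry.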

[3] = molecular target: Tyrosine-protein kinase ABL2 (Homo sapiens) (UniProt P42684); assay: Inhibition of Arg at >[…] nM
Tyrosine-protein kinase ABL2 (Homo sapiens), sequence (P42684 whole entry): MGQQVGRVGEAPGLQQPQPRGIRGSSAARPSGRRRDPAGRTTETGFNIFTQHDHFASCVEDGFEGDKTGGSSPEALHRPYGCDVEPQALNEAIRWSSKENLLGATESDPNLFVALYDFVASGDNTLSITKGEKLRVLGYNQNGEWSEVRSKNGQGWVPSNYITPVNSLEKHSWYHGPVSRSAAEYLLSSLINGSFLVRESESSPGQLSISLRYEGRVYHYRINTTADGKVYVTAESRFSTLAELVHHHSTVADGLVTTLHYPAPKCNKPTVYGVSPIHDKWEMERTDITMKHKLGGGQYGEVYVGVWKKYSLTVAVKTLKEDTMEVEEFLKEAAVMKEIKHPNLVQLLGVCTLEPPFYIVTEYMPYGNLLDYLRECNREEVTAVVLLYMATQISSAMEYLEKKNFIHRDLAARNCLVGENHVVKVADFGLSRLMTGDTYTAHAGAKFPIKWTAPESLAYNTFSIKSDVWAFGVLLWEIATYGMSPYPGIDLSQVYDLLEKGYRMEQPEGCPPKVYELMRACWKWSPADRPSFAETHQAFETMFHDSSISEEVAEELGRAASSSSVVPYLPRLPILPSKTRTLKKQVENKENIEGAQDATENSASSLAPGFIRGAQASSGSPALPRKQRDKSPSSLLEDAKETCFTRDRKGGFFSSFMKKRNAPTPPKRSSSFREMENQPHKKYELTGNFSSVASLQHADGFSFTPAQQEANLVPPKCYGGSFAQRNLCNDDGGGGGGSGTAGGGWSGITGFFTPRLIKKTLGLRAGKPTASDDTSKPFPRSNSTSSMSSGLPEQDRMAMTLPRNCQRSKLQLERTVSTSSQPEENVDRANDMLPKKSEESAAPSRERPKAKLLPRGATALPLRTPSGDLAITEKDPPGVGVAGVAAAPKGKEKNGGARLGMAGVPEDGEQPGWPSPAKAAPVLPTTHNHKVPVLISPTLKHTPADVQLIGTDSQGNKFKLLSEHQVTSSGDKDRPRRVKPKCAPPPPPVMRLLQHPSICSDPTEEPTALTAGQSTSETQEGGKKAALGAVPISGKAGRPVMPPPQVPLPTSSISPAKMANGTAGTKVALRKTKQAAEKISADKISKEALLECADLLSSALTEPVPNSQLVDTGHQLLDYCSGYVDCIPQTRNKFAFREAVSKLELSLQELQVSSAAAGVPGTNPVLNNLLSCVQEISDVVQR

[4] = Mean residence time in rat at 35 mg/kg, iv and 35 mg/kg, po; type: ADME, organism-based; conditions: in vivo
Procedure, shortened: (§1)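 Rats given a single oral dose (35 mg/kg) and a separate single intravenous dose (35 mg/kg). Pharmacokinetic parameters were derived from these two dosings.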

[5] = Half life in rat at 35 mg/kg, po; type: ADME, organism-based; design: dose 35 mg/kg, route oral; conditions: in vivo; procedure, shortened: as §1
[6] = Clearance in rat at 35 mg/kg, iv and 35 mg/kg, po; type: ADME, organism-based; conditions: in vivo; procedure, shortened: as §1
[7] = Cmax in rat at 35 mg/kg, po; type: ADME, organism-based; design: dose 35 mg/kg, route oral; conditions: in vivo; procedure, shortened: as §1
[8] = Oral bioavailability in rat at 35 mg/kg; type: ADME, organism-based; conditions: in vivo; procedure, shortened: as §1
[9] = tested on: Rattus norvegicus; assay: AUC in rat at 35 mg/kg, po; type: ADME, organism-based, Plasma; design: dose 35 mg/kg, route oral; conditions: in vivo; procedure, shortened: as §1
[10] = tested on: A-431; assay: Antitumor activity against human A431 cells xenografted in mouse assessed as inhibition of tumor growth administered as po qd; type: functional, organism-based
Procedure, shortened: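 Mice carried A431 xenografts. At a tumor volume of about 20 mm³ they were randomized, n = 10/group. Dosing was oral, once daily, at 30, 60 and 120 mg/kg in 0.5% CMC-Na vehicle, for 18–30 days. The positive control was Taxol 30 mg/kg ip once weekly. Tumor size was followed.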

[11] = molecular target: Tyrosine-protein kinase ABL1 (Homo sapiens) (UniProt P00519); assay: Inhibition of Abl at >[…] nM
Tyrosine-protein kinase ABL1 (Homo sapiens), sequence (P00519 whole entry): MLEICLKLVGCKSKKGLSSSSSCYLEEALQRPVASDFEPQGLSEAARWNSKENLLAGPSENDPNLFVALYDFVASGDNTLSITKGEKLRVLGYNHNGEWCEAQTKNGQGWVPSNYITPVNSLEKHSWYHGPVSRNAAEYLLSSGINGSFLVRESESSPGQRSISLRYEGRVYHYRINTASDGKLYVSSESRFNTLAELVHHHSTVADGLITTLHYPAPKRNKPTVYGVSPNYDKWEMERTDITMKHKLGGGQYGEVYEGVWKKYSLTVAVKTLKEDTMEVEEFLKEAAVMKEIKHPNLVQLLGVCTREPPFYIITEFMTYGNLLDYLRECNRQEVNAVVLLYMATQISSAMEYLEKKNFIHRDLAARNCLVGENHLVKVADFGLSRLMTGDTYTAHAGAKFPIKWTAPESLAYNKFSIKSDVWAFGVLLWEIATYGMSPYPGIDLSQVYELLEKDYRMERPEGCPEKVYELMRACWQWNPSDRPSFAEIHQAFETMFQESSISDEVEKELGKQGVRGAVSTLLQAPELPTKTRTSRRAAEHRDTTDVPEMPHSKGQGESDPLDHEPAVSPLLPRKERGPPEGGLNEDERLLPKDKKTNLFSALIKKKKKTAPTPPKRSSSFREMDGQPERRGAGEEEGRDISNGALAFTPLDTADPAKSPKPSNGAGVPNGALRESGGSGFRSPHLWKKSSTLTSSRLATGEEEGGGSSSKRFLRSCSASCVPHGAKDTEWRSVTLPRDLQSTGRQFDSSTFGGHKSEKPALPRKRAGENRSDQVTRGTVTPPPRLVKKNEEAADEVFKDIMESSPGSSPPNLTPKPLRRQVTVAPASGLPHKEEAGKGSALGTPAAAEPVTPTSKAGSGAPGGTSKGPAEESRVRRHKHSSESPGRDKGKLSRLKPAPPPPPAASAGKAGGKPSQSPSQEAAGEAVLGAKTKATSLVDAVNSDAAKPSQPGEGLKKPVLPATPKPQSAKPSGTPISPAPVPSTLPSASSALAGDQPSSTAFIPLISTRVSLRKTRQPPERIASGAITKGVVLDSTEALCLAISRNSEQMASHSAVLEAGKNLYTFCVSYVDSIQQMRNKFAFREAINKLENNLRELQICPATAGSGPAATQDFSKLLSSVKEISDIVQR

[12] = Volume of distribution at steady state in rat at 35 mg/kg, iv and 35 mg/kg, po; type: ADME, organism-based; conditions: in vivo, read-out: Vdss; procedure, shortened: as §1
[13] = molecular target: Proto-oncogene tyrosine-protein kinase Src (Homo sapiens) (UniProt P12931); assay: Inhibition of c-Src at >1000 nM
Proto-oncogene tyrosine-protein kinase Src (Homo sapiens), sequence (P12931 2-536 limits assumed): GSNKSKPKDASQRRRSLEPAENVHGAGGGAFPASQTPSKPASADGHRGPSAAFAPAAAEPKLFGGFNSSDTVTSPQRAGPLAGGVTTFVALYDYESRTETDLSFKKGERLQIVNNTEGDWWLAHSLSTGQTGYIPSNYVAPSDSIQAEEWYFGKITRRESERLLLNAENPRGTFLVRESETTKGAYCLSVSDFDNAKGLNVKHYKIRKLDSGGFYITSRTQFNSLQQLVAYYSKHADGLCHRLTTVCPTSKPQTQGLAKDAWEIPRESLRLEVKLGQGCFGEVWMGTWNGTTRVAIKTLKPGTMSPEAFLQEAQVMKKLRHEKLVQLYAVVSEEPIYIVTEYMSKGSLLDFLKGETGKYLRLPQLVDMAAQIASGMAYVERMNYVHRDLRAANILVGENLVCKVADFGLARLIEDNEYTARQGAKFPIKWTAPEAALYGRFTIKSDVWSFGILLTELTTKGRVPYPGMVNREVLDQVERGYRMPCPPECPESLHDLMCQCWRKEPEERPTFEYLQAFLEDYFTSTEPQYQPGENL

IC50 [1] [nM] | IC50 [2] [nM] | Compound | other results
5 | 50 | Brc1cccc(Nc2ncnc3cc4c(cc23)OCCOCCOCCO4)c1 | –
7 | > 1000 | Brc1cccc(Nc2ncnc3cc4c(cc23)OCCSCCO4)c1 | –
55 | – | Brc1cccc(Nc2ncnc3cc4c(cc23)OCCOCCO4)c1 | –
5 | 50 | Brc1cccc(Nc2ncnc3cc4c(cc23)OCCOCOCOCCO4)c1 | –
2 | 45 | Fc1ccc(Nc2ncnc3cc4c(cc23)OCCOCCOCCO4)cc1Cl | –
120 | – | Brc1cccc(Nc2ncnc3cc4c(cc23)Oc2ccccc2O4)c1 | –
2 | 55 | Clc1cccc(Nc2ncnc3cc4c(cc23)OCCOCCOCCO4)c1 | –
150 | – | Cc1ccc(S(=O)(=O)N2CCOc3cc4ncnc(Nc5cccc(Br)c5)c4cc3OCC2)cc1 | –
85 | – | Brc1cccc(Nc2ncnc3cc4c(cc23)OCCCO4)c1 | –
8 | > 1000 | Brc1cccc(Nc2ncnc3cc4c(cc23)OCCCSCCCO4)c1 | –

Compound | IC50 [1] [nM] | IC50 [2] [nM] | other results
C#Cc1cccc(Nc2ncnc3cc4c(cc23)OCCOCCOCCO4)c1 [ICOTINIB] | 2 | 45 | inhibition [3]: inactive; MRT [4]: 6.9 h; half-life [5]: 2.8 h; clearance [6]: 21 mL/min/kg; Cmax [7]: 6120 ng/mL; bioavailability [8]: 52%; AUC [9]: 49.4 µg/mL; inhibition [10]: Dose-dependent effect; inhibition [11]: inactive; Vd [12]: 3.9 L/kg; inhibition [13]: inactive
